Compound activity (PubChem BioAssay)
This is a sample that favours compounds with a hit; in the whole collection about 1.9% have one here.
M4 antag: antagonists of human muscarinic M4 receptor (CHRM4) | P08173 | CHO-hM4 cells, ACh EC80, Fluo-8 calcium fluorescence | inhibition, % at 3 µM | 360,000 tested, 0.73% active;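 active means inhibition above its plate's cutoff, the mean inhibition of sample wells plus 3 SD, cut at about 27% in these data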
M5 ag: agonists of human muscarinic M5 receptor (CHRM5); P08912; CHO-K1 hM5 cells, Fluo-8 calcium fluorescence; 0% DMSO wells, 100% maximal acetylcholine response; activation, % at 3 µM; 360,000 tested, 0.19% active; AID 624037;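 active means activation above the run's mean over test compounds plus 3 SD, cut at about 23% in these data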;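 further: signal is peak over basal fluorescence ratio across the kinetic read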
Target sequence (P08912 whole entry, looked up): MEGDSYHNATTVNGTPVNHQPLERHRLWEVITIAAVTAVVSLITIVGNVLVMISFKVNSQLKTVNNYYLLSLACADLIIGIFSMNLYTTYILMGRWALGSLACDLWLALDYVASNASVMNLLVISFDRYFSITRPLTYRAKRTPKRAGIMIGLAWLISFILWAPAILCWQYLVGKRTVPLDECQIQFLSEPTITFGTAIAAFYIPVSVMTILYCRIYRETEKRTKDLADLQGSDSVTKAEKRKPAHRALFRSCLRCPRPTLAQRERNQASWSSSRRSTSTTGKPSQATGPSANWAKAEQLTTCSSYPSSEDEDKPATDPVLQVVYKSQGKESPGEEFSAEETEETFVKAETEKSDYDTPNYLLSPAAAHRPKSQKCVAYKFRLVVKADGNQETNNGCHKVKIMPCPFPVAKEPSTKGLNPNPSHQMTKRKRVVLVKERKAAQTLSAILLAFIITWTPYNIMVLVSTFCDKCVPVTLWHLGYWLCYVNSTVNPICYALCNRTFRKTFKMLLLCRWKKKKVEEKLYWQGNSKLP
M4 ag: CHRM4 agonism in calcium assay; 360,000 tested, 0.14% active; P08173; activation, % at 3 µM; CHO-K1 hM4/Gqi5, Fluo-8 calcium fluorescence; vehicle 0%, full acetylcholine response 100%;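 active means activation above the run mean over all test wells plus 3 SD, cut at about 32% in these data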;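 further: peak over basal fluorescence ratio per well then scaled between controls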
M4 PAM: potentiates acetylcholine response at human M4 receptor; P08173; CHO-K1 hM4/Gqi5, Fluo-8 calcium fluorescence, ACh EC20; 0% = ACh EC20, 100% = maximal ACh; activation, % at 3 µM; 360,000 tested, 0.4% active; AID 624126;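 active means activation above its plate's cutoff, the mean activation of sample wells plus 3 SD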
M5 antag: antagonists of human muscarinic M5 receptor (CHRM5) | CHO-hM5 cells, Fluo-8 calcium fluorescence, ACh EC80 | AID 624040 | inhibition, % at 3 µM | P08912 | 360,000 tested, 0.59% active;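 active means inhibition above a per-plate cutoff, the mean of that plate's test compounds plus 3 SD, cut at about 27% in these data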
M5 PAM: CHRM5 positive allosteric modulation. activation, % at 3 µM. CHO-K1 hM5, Fluo-8 calcium, ACh EC20 PAM; 0% = ACh EC20, 100% = ACh EC100. 360,000 tested, 0.3% active;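 active means activation above the run cutoff, the mean activation of all test compounds plus 3 SD, cut at about 18% in these data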
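Replicates: One well per compound, no replicates | System: Human M5 receptor in CHO-K1 cells | Benchmarks: Low control EC20 acetylcholine (0%), high control EC100 acetylcholine (100%) | Probe or stimulus: Acetylcholine, EC20 level | Times: Fluo-8 loading 80 min at 37 °C plus 30 min room temperature | Signal: Intracellular calcium via Fluo-8 fluorescence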
Hits are given with their value.

Screening c1ccc(Nc2ccc3c4c(cccc24)CC3)cc1 returned M4 antag 33.1, M5 ag 26.8, M4 ag inactive, M4 PAM inactive, M5 antag 37.1 and M5 PAM inactive.
For Cc1ccc(NC2SC(=O)N(Cc3cccc(C(=O)O)c3)C2=O)cc1 (stereo unspecified) the results were M4 antag inactive, M5 ag inactive, M4 ag inactive, M4 PAM inactive, M5 antag inactive and M5 PAM 22.6.
For CCN(CC)CCC=C(c1cccs1)c1cccs1 the results were M4 antag 47, M5 ag inactive, M4 ag inactive, M4 PAM inactive, M5 antag 28 and M5 PAM inactive.
Screening CC(=O)/C(C(=N)N1CCN(Cc2ccccc2)CC1)=C(\C)O returned M4 antag inactive, M5 ag inactive, M4 ag inactive, M4 PAM inactive, M5 antag inactive and M5 PAM inactive.
`O=C(Nc1ccc(Cl)cc1)Nc1cc([N+](=O)[O-])ccc1F` gave M4 antag inactive, M5 ag inactive, M4 ag inactive, M4 PAM inactive, M5 antag inactive and M5 PAM inactive.
For CCC1=NN(C(=O)c2ccc(C)cc2)C(O)(c2ccc(Br)cc2)C1 (stereo unspecified) the results were M4 antag inactive, M5 ag inactive, M4 ag inactive, M4 PAM inactive, M5 antag inactive and M5 PAM inactive.
Screening COC(=O)C1=C(N)OC2=C(C(=O)CC(C)(C)C2)C1c1cccs1 (stereo unspecified) returned M4 antag inactive, M5 ag inactive, M4 ag inactive, M4 PAM 20.0, M5 antag inactive and M5 PAM inactive.
`CN(CC1CCCN(CCc2ccccc2F)C1)C(=O)c1cc2ccccc2o1` (stereo unspecified) gave M4 antag 37, M5 ag inactive, M4 ag inactive, M4 PAM inactive, M5 antag inactive and M5 PAM inactive.
Screening Cc1cccc(NC(=O)CSc2nnc(NC(=O)c3ccco3)s2)c1 returned M4 antag inactive, M5 ag inactive, M4 ag inactive, M4 PAM inactive, M5 antag inactive and M5 PAM inactive.
For COc1ccc2c(c1)C(=O)N1[C@H]3c4cc(C)ccc4OC[C@@H]3[C@H](c3ccccc3)[C@]1(C)C(=O)N2 the results were M4 antag 33.6, M5 ag inactive, M4 ag inactive, M4 PAM inactive, M5 antag inactive and M5 PAM inactive.
`CCC(=O)N1Cc2cc(C(=O)Nc3nccs3)nc(-c3cccc(-c4ccccc4OC)c3)c2[C@H]1CCO` gave M4 antag 27, M5 ag inactive, M4 ag inactive, M4 PAM inactive, M5 antag inactive and M5 PAM inactive.
`CC(C)[C@H](NS(=O)(=O)c1ccc2c(c1)OCCO2)C(=O)OCC(=O)Nc1cc(Cl)ccc1Cl` gave M4 antag inactive, M5 ag inactive, M4 ag inactive, M4 PAM inactive, M5 antag inactive and M5 PAM inactive.
S=c1[nH]nc(CN2CCCCC2)n1-c1ccc(Cl)cc1 was read as M4 antag inactive, M5 ag inactive, M4 ag inactive, M4 PAM inactive, M5 antag inactive and M5 PAM inactive.
For CCC(C)c1ccc(OCc2ccc(C(=O)O)o2)cc1 (stereo unspecified) the results were M4 antag inactive, M5 ag inactive, M4 ag inactive, M4 PAM inactive, M5 antag inactive and M5 PAM inactive.
Screening FC(F)(F)c1cccc(NC(=S)NCC2COc3ccccc3O2)c1 (stereo unspecified) returned M4 antag inactive, M5 ag inactive, M4 ag inactive, M4 PAM inactive, M5 antag 32 and M5 PAM inactive.
Screening Nc1nnc(-c2cccc([N+](=O)[O-])c2)o1 returned M4 antag inactive, M5 ag inactive, M4 ag inactive, M4 PAM inactive, M5 antag inactive and M5 PAM inactive.
CC(C)C(=O)Nc1cccc(-c2nc3ncccc3o2)c1 was read as M4 antag inactive, M5 ag inactive, M4 ag inactive, M4 PAM inactive, M5 antag inactive and M5 PAM inactive.
`CCCNC(=O)N1C2=NC(C(=O)OC)=C(C(=O)OC)[C@@H]3N(Cc4ccccc4)c4ccccc4[C@]23C[C@H]1CO` gave M4 antag inactive, M5 ag inactive, M4 ag inactive, M4 PAM inactive, M5 antag inactive and M5 PAM 20.1.
For CC(NC(=O)c1ccco1)C(=O)N(C)Cc1ccc(C(F)(F)F)cc1 (stereo unspecified) the results were M4 antag inactive, M5 ag inactive, M4 ag inactive, M4 PAM inactive, M5 antag inactive and M5 PAM inactive.
Screening CCNC(=S)Nc1cccc(S(=O)(=O)Nc2ccccc2OC)c1 returned M4 antag inactive, M5 ag inactive, M4 ag inactive, M4 PAM inactive, M5 antag inactive and M5 PAM inactive.
For Cc1ccccc1OCC(=O)NCCCNC(=O)c1ccccn1 the results were M4 antag inactive, M5 ag inactive, M4 ag inactive, M4 PAM 16.4, M5 antag inactive and M5 PAM inactive.
For O=C(CCl)N(c1ccccc1)c1c[nH]c2ccccc12 the results were M4 antag inactive, M5 ag inactive, M4 ag inactive, M4 PAM inactive, M5 antag inactive and M5 PAM inactive.
`CN1CCN(CC(=O)N2c3ccccc3Sc3ccccc32)CC1` gave M4 antag 67, M5 ag inactive, M4 ag inactive, M4 PAM inactive, M5 antag 64 and M5 PAM inactive.
`O=S(=O)([O-])CCC[N+]1(CC#Cc2ccccc2)CCCCC1` gave M4 antag inactive, M5 ag inactive, M4 ag inactive, M4 PAM inactive, M5 antag inactive and M5 PAM inactive.
`CCOC(=O)CSc1nc(NC#N)nc(N(CC)CC)n1` gave M4 antag inactive, M5 ag inactive, M4 ag inactive, M4 PAM inactive, M5 antag inactive and M5 PAM 19.
`C=CCNC(=O)Nc1ccc(Cl)cn1` gave M4 antag inactive, M5 ag inactive, M4 ag inactive, M4 PAM 21, M5 antag inactive and M5 PAM inactive.
N#Cc1c(Cc2cccc3ccccc23)nn(CCO)c1N was read as M4 antag inactive, M5 ag inactive, M4 ag inactive, M4 PAM 25, M5 antag inactive and M5 PAM inactive.
